Results on nine molecules are retold here after ChEMBL document CHEMBL4680284, “Doxorubicin and Aclarubicin: Shuffling Anthracycline Glycans for Improved Anticancer Agents” (J Med Chem, 2020).

SMILES strings stand for the structures. Calls of active or inactive are those of the source. No cut-off for these calls is given here.

The subject of data set [1] is DNA. The data set is described as follows: Induction of DNA damage in human K562 cells assessed as induction of DNA break formation by measuring H2AX phosphorylation at 10 uM incubated for 2 hrs by Western blot analysis. The class given is cell-based. In a few lines: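 K562 cells were given 10 μM drug for 2 h, then washed extensively. They were lysed in SDS sample buffer (2% SDS, 60 mM Tris–HCl pH 6.8) and run on SDS-PAGE. Blots were probed for γH2AX (1:1000), with β-actin (1:10000) as the loading control. The γH2AX signal was quantified relative to actin.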
(Immunoblotting shows a protein as a band on a membrane.)

A further data set concerns K562. The experiment in a line: Cytotoxicity in human K562 cells assessed as reduction in cell viability incubated for 2 hrs by Cell-titer-blue assay. In kind it is functional, cell-based. To be noted: K562, 2 h. In a few lines:
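The drugs were then removed and the cells grown a further 72 h before a CellTiter-Blue viability read. Survival was normalized to the untreated control and background-corrected, with mean ± SD from three experiments. Culture was at 37 °C in 5% CO2. Media with 8% FCS were RPMI-1640 (DU145, HCT116, K562, PC3), IMDM (MelJuSo) and DMEM (U87).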

In the next data set the test system is HCT-116. The experiment in a line: Cytotoxicity in human HCT-116 cells assessed as reduction in cell viability incubated for 2 hrs by Cell-titer-blue assay. To be noted: HCT-116, 2 h. The class given is functional, cell-based. In a few lines: (§1)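 The drugs were then removed and the cells grown a further 72 h before a CellTiter-Blue viability read. Survival was normalized to the untreated control and background-corrected, with mean ± SD from three experiments. Culture was at 37 °C in 5% CO2.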

Data set [2] concerns DNA. The experiment in a line: Induction of DNA damage in human K562 cells assessed as induction of DNA break formation by measuring H2AX phosphorylation at 10 uM incubated for 2 hrs by constant-field gel […] method. The class given is cell-based. The essentials:
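K562 cells were exposed to 10 μM drug for 2 h and washed extensively. DNA double-strand breaks were then resolved by constant-field gel electrophoresis and the images quantified. Results are mean ± SD of three independent experiments.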

The test system of another data set is PC-3. The data set is described as follows: Cytotoxicity in human PC-3 cells assessed as reduction in cell viability incubated for 2 hrs by Cell-titer-blue assay. The class given is functional, cell-based. The conditions noted are these: PC-3, 2 h. In a few lines:
as §1

Data set [3] relates to MEL-JUSO. The data set is described as follows: Cytotoxicity in human MEL-JUSO cells assessed as reduction in cell viability incubated for 2 hrs by Cell-titer-blue assay. The class given is functional, cell-based. In a few lines: as §1
The test system of data set [4] is MEL-JUSO. The experiment in a line: Induction of histone eviction in human MEL-JUSO cells assessed as release of photoactivated green fluorescent protein-labeled histone H2A at 10 uM incubated for 2 hrs by time-lapse confocal microscopy. In kind it is functional, cell-based. In a few lines:
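MelJuSo cells stably expressing PAGFP-H2A were kept in IMDM with 8% FCS and G-418. Nuclear regions were photoactivated and 10 μM drug was added. Time-lapse confocal imaging (63× lens, climate chamber) followed the loss of fluorescence from the activated regions. Values are mean ± SD of 10–20 cells from at least three independent experiments.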

The target of data set [5] is DNA topoisomerase 2-alpha (Homo sapiens) (UniProt P11388). The data set is described as follows: Induction of relocalization of GFP-tagged Topo2a (unknown origin) expressed in human MEL-JUSO cells at 10 uM incubated for 15 mins. In kind it is cell-based. The essentials:
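MelJuSo cells were transiently transfected with a TopoIIα-GFP construct and imaged live by confocal microscopy. Relocalization of TopoIIα was expressed as a fractional distance.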

The next data set has as its system DU-145. The data set is described as follows: Cytotoxicity in human DU-145 cells assessed as reduction in cell viability incubated for 2 hrs by Cell-titer-blue assay. In kind it is functional, cell-based. The conditions noted are these: DU-145, 2 h. The essentials:
as §1

For the next data set, the system named is U-87 MG. The experiment in a line: Cytotoxicity in human U87 cells assessed as reduction in cell viability incubated for 2 hrs by Cell-titer-blue assay. In kind it is functional, cell-based, U-87MG ATCC. In a few lines:
as §1

Data set [6] in a line: Drug uptake in human K562 cells at 1 uM by flow cytometry relative to doxorubicin. The class given is ADME, cell-based. To be noted: k562, 1 µM. The essentials:
(§2)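 K562 cells in RPMI-1640 with 8% FCS were exposed to 1 μM drug for 2 h. They were then washed, collected and fixed with paraformaldehyde. The intrinsic anthracycline fluorescence was read by flow cytometry with a 561 nm laser and a 610/20 nm detector.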
(A flow cytometer gives signals particle by particle.)

Data set [7] in a line: Drug uptake in human K562 cells at 1 uM by flow cytometry relative to aclarubicin. The class given is ADME, cell-based. To be noted: k562, 1 µM. In a few lines:
as §2

The IC50 is the concentration at which inhibition is half-maximal.

Chain of DNA topoisomerase 2-alpha (Homo sapiens) (P11388 whole entry): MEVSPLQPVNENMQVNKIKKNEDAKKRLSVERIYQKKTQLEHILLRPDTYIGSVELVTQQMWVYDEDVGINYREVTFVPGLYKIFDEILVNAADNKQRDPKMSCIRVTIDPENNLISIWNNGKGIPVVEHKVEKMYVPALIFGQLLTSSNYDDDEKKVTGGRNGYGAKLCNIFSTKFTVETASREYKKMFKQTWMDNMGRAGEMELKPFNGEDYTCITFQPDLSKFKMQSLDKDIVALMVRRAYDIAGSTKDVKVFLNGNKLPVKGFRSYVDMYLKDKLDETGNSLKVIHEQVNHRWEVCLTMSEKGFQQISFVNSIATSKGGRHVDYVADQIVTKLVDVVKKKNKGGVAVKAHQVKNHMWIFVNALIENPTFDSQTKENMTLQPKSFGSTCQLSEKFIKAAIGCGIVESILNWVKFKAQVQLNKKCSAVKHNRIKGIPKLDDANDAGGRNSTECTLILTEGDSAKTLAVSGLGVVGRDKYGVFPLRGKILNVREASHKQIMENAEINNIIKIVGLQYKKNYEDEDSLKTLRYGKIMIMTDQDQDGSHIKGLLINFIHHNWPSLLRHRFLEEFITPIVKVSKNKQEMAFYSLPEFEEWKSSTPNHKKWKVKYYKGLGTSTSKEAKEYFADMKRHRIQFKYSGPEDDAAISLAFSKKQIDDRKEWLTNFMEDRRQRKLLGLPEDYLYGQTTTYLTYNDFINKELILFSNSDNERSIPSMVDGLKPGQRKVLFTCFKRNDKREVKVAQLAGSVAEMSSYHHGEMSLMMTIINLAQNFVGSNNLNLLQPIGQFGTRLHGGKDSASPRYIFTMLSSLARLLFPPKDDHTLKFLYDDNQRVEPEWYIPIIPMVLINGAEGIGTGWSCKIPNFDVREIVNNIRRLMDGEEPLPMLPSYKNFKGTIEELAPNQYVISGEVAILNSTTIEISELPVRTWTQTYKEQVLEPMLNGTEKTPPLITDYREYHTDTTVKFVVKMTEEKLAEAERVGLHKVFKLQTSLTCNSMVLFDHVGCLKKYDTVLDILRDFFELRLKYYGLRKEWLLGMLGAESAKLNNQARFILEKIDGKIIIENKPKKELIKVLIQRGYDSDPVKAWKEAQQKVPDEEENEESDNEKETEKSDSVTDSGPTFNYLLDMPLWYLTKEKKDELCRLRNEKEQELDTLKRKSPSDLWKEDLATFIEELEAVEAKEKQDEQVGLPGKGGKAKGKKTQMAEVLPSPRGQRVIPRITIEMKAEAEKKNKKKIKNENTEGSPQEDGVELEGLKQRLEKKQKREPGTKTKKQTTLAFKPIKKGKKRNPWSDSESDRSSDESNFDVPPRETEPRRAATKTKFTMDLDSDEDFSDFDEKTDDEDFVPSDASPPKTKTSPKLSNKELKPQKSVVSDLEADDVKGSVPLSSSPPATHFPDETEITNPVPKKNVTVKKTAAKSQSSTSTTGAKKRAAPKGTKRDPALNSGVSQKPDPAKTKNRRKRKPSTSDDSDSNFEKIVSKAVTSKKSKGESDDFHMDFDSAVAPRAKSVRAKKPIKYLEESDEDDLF

As for `COc1cccc2c1C(=O)c1c(O)c3c(c(O)c1C2=O)C[C@@](O)(C(=O)CO)C[C@@H]3O[C@H]1C[C@H](N)[C@H](O)[C@H](C)O1` [DOXORUBICIN], the result (in the data set with DNA [1]; in the data set with DNA [2]; in the data set with MEL-JUSO [4]; in data set [5] (filed as modulator)) was Active. The IC50 with K562 stood at 361 nM; with HCT-116, 579 nM; with PC-3, 1140 nM; in the data set with MEL-JUSO [3] it was 237 nM; in the data set on DU-145, 534 nM; with U-87 MG, 381 nM.

As to `COc1cccc2c1C(=O)c1c(O)c3c(c(O)c1C2=O)C[C@@](O)(C(=O)CO)C[C@@H]3O[C@H]1C[C@H](N)[C@H](O[C@H]2C[C@H](O)[C@H](O)[C@H](C)O2)[C@H](C)O1`, the outcome (in the data set on DNA [1]; in the data set on DNA [2]; in the data set with MEL-JUSO [4]; in data set [5]) was inactive. The Drug uptake result in [6] is “Not Active”.

In the case of `COc1cccc2c1C(=O)c1c(O)c3c(c(O)c1C2=O)C[C@@](O)(C(=O)CO)C[C@@H]3O[C@H]1C[C@H](N(C)C)[C@H](O[C@H]2C[C@H](O)[C@H](O)[C@H](C)O2)[C@H](C)O1`, the result in the data set with DNA [1] and in the data set with DNA [2] was inactive. Further, the IC50 was 2410 nM with K562; 1370 nM with HCT-116; 3200 nM in the data set on PC-3; 1570 nM with MEL-JUSO [3]; 3200 nM in the data set with DU-145; 603 nM in the data set on U-87 MG. Besides, the outcome (in the data set on MEL-JUSO [4]; in data set [5] (filed as modulator)) was Active. Moreover, the Drug uptake result in data set [6] is reported as “Not Active”.

As for `CC[C@@]1(O)C[C@H](O[C@H]2C[C@H](N(C)C)[C@H](O[C@H]3C[C@H](O)[C@H](O)[C@H](C)O3)[C@H](C)O2)c2c(cc3c(c2O)C(=O)c2c(O)cccc2C3=O)[C@H]1C(=O)OC`, the result in the data set with DNA [1] and with DNA [2] was inactive. The Drug uptake entry in data set [7] was “Active”. The IC50 in the data set on K562 came out at 211 nM; with HCT-116, 261 nM; with PC-3, 383 nM; in the data set with MEL-JUSO [3] it was 423 nM; with DU-145 it was 509 nM; in the data set on U-87 MG, 448 nM. For the same molecule, the result (in the data set with MEL-JUSO [4]; in data set [5] (filed as modulator)) was Active.

As to `CC[C@@]1(O)C[C@H](O[C@H]2C[C@H](N)[C@H](O)[C@H](C)O2)c2c(cc3c(c2O)C(=O)c2c(O)cccc2C3=O)[C@H]1C(=O)OC`, the outcome in the data set with DNA [1], in the data set with DNA [2] and in the data set on MEL-JUSO [4] was inactive. Moreover, the Drug uptake result in [7] is reported as “Not Active”. Also, the outcome in data set [5] (filed as modulator) was Active.

Turning to `CC[C@@]1(O)C[C@H](O[C@H]2C[C@H](N)[C@H](O[C@H]3C[C@H](O)[C@H](O[C@H]4CCC(=O)[C@H](C)O4)[C@H](C)O3)[C@H](C)O2)c2c(cc3c(c2O)C(=O)c2c(O)cccc2C3=O)[C@H]1C(=O)OC`, the result with DNA [1], in the data set on DNA [2] and in the data set on MEL-JUSO [4] was inactive. The Drug uptake result in [7] is recorded as “Active”. Further, in the data set with K562, the IC50 worked out at 3040 nM. Besides, the result in data set [5] (filed as modulator) was Active.

Take `COc1cccc2c1C(=O)c1c(O)c3c(c(O)c1C2=O)C[C@@](O)(C(=O)CO)C[C@@H]3O[C@H]1C[C@H](N(C)C)[C@H](O[C@H]2C[C@H](O)[C@H](O[C@H]3CCC(=O)[C@H](C)O3)[C@H](C)O2)[C@H](C)O1`: the result in the data set on DNA [1] and in the data set on DNA [2] was inactive. Also, the IC50 amounted to 26 nM in the data set on K562; 8 nM with HCT-116; 34 nM in the data set with PC-3; 7 nM in the data set on MEL-JUSO [3]; 17 nM in the data set on DU-145; 33 nM with U-87 MG. Further, the result (in the data set on MEL-JUSO [4]; in data set [5] (filed as modulator)) was Active. The “fold change (FC)” value in data set [6] was determined as 4.

As to `CC[C@@]1(O)C[C@H](O[C@H]2C[C@H](N(C)C)[C@H](O[C@H]3C[C@H](O)[C@H](O[C@H]4CCC(=O)[C@H](C)O4)[C@H](C)O3)[C@H](C)O2)c2c(cc3c(c2O)C(=O)c2c(O)cccc2C3=O)[C@H]1C(=O)OC` [ACLARUBICIN], the result in the data set with DNA [1] and in the data set with DNA [2] was inactive. In addition, the IC50 in the data set with K562 worked out at 76 nM; in the data set with HCT-116 it was 40 nM; with PC-3 it was 101 nM; in the data set with MEL-JUSO [3] it was 48 nM; with DU-145, 129 nM; in the data set on U-87 MG it was 137 nM. Besides, the outcome (in the data set on MEL-JUSO [4]; in data set [5] (filed as modulator)) was Active.

In the case of `COc1cccc2c1C(=O)c1c(O)c3c(c(O)c1C2=O)C[C@@](O)(C(=O)CO)C[C@@H]3O[C@H]1C[C@H](N)[C@H](O[C@H]2C[C@H](O)[C@H](O[C@H]3CCC(=O)[C@H](C)O3)[C@H](C)O2)[C@H](C)O1`, the outcome (with DNA [1]; in the data set on DNA [2]; in [5] (filed as modulator)) was Active. Besides, the IC50 in the data set on K562 is 1400 nM; with HCT-116, 1860 nM; in the data set with PC-3 it was 1540 nM; in the data set with MEL-JUSO [3], 1810 nM; in the data set on DU-145, 1360 nM; in the data set on U-87 MG, 2210 nM. In addition, the result in the data set on MEL-JUSO [4] was inactive. Besides, in [6], the Drug uptake entry is listed as “Not Active”.
